Assay results as given in ChEMBL document CHEMBL5030525, “Design, synthesis and antitumor activity evaluation of trifluoromethyl-substituted pyrimidine derivatives” (Bioorg Med Chem Lett, 2021).
Each block holds one compound with its values, some of them ahead of it. Active and inactive are the calls of the source. The calls are words filed in the database; no cut-off is given here.

Columns and labels:
NCI-H1975 [1] = experiment: Induction of apoptosis in human NCI-H1975 cells assessed as increase in total apoptotic cells at 2 uM measured after 72 hrs by Annexin V-FITC/PI staining double staining based flow cytometry analysis (Rvb= 3.86%); format: functional
NCI-H1975 [2] = experiment: Antiproliferative activity against human NCI-H1975 cells assessed as inhibition of cell growth measured after 72 hrs by MTT assay; format: functional, cell-based; details: NCI-H1975, 72 h
Method in brief: (§1)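 Cells in log phase were seeded at 3000–5000 per well and cultured 24 h at 37 °C, then exposed to a range of compound concentrations in fresh medium for 72 h. MTT was added and incubated 4 h at 37 °C, formazan was dissolved in DMSO, and absorbance was read at 490 nm. IC50 was taken from survival rate, as mean ± SD of three independent experiments. Stocks were 10 mM in DMSO.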

NCI-H1975 [3] = experiment: Induction of apoptosis in human NCI-H1975 cells assessed as increase in total apoptotic cells at 1 uM measured after 72 hrs by Annexin V-FITC/PI staining double staining based flow cytometry analysis (Rvb= 3.86%); format: functional
MGC-803 = experiment: Antiproliferative activity against human MGC-803 cells assessed as inhibition of cell growth measured after 72 hrs by MTT assay; format: functional, cell-based; details: MGC-803, 72 h; method in brief: as §1
NCI-H1975 [4] = experiment: Induction of apoptosis in human NCI-H1975 cells assessed as increase in number of change in apoptotic morphology at 2 to 4 uM measured after 48 hrs by DAPI staining based fluorescence microscopic analysis; format: functional, cell-based; details: dose 2-4 µM
Method in brief: (§2)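 H1975 cells were seeded at 2×10^5 per well and incubated 24 h, then exposed to 0, 2 or 4 μM for 48 h. Cells were PBS-washed, fixed in pre-cooled methanol at 4 °C for 10 min, and stained with DAPI in the dark. Nuclear morphology was imaged by fluorescence microscopy.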

NCI-H1975 [5] = experiment: Effect on cell cycle progression in human NCI-H1975 cells assessed a accumulation of cells at G2/M phase at 1 uM measured after 24 hrs by RNase A/PI staining based flow cytometry analysis (Rvb= 5.78%); format: functional
NCI-H1975 [6] = experiment: Induction of apoptosis in human NCI-H1975 cells assessed as increase in total apoptotic cells at 2 uM measured after 48 hrs by Annexin V-FITC/PI staining double staining based flow cytometry analysis (Rvb= 3.86%); format: functional
NCI-H1975 [7] = experiment: Induction of apoptosis in human NCI-H1975 cells assessed as nucleus shrinkage at 2 to 4 uM measured after 48 hrs by DAPI staining based fluorescence microscopic analysis; format: functional, cell-based; details: dose 2-4 µM; method in brief: as §2
NCI-H1975 [8] = experiment: Effect on cell cycle progression in human NCI-H1975 cells assessed a accumulation of cells at G1 phase at 2 uM measured after 24 hrs by RNase A/PI staining based flow cytometry analysis (Rvb= 42.16%); format: functional
NCI-H1975 [9] = experiment: Effect on cell cycle progression in human NCI-H1975 cells assessed a accumulation of cells at G1 phase at 1 uM measured after 24 hrs by RNase A/PI staining based flow cytometry analysis (Rvb= 42.16%); format: functional
NCI-H1975 [10] = experiment: Induction of apoptosis in human NCI-H1975 cells assessed as increase in total apoptotic cells at 4 uM measured after 48 hrs by Annexin V-FITC/PI staining double staining based flow cytometry analysis (Rvb= 3.86%); format: functional
NCI-H1975 [11] = experiment: Effect on cell cycle progression in human NCI-H1975 cells assessed a accumulation of cells at G2/M phase at 4 uM measured after 24 hrs by RNase A/PI staining based flow cytometry analysis (Rvb= 5.78%); format: functional
[12] = Selectivity index, ratio of IC50 for cytotoxicity against human GES1 cells to IC50 for antiproliferative activity against human NCI-H1975 cells; format: toxicity, cell-based; details: GES1 cells versus NCI-H1975 cells, read-out: Ratio IC50
Method in brief: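 Ratio of GES-1 IC50 to H1975 IC50. Both came from the 72 h MTT assay, with IC50 as the mean ± SD of three separate experiments.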

NCI-H1975 [13] = experiment: Effect on cell cycle progression in human NCI-H1975 cells assessed a accumulation of cells at G1 phase at 4 uM measured after 24 hrs by RNase A/PI staining based flow cytometry analysis (Rvb= 42.16%); format: functional
NCI-H1975 [14] = experiment: Effect on cell cycle progression in human NCI-H1975 cells assessed a accumulation of cells at S phase at 2 uM measured after 24 hrs by RNase A/PI staining based flow cytometry analysis (Rvb= 52.06%); format: functional
NCI-H1975 [15] = experiment: Effect on cell cycle progression in human NCI-H1975 cells assessed a accumulation of cells at G2/M phase at 2 uM measured after 24 hrs by RNase A/PI staining based flow cytometry analysis (Rvb= 5.78%); format: functional
NCI-H1975 [16] = experiment: Induction of apoptosis in human NCI-H1975 cells assessed as increase in total apoptotic cells at 4 uM measured after 72 hrs by Annexin V-FITC/PI staining double staining based flow cytometry analysis (Rvb= 3.86%); format: functional
NCI-H1975 [17] = experiment: Effect on cell cycle progression in human NCI-H1975 cells assessed a accumulation of cells at S phase at 1 uM measured after 24 hrs by RNase A/PI staining based flow cytometry analysis (Rvb= 52.06%); format: functional
NCI-H1975 [18] = experiment: Induction of apoptosis in human NCI-H1975 cells assessed as down regulation of Bcl-2 expression at 1 to 4 uM measured after 48 hrs by western blot analysis; format: functional, cell-based; details: dose 1-4 µM
Method in brief: (§3)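 H1975 cells in dishes were incubated 24 h, then treated at 0, 1, 2 or 4 μM for 48 h. Cells were trypsinised and lysed in RIPA, and protein was quantified by BCA. Proteins were separated by SDS-PAGE, transferred to nitrocellulose, and blocked in 5% skim milk. Primary antibodies were applied overnight at 4 °C, then secondary (1:10000) for 2 h. Detection was by ECL, with GAPDH as control and densitometry.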

NCI-H1975 [19] = experiment: Induction of apoptosis in human NCI-H1975 cells assessed as increase in Bax protein expression at 1 to 4 uM measured after 48 hrs by western blot analysis; format: functional, cell-based; details: dose 1-4 µM; method in brief: as §3
NCI-H1975 [20] = experiment: Effect on cell cycle progression in human NCI-H1975 cells assessed a accumulation of cells at S phase at 4 uM measured after 24 hrs by RNase A/PI staining based flow cytometry analysis (Rvb= 52.06%); format: functional
NCI-H1975 [21] = experiment: Induction of apoptosis in human NCI-H1975 cells assessed as broken nucleus at 2 to 4 uM measured after 48 hrs by DAPI staining based fluorescence microscopic analysis; format: functional, cell-based; details: dose 2-4 µM; method in brief: as §2
MCF7 = experiment: Antiproliferative activity against human MCF7 cells assessed as inhibition of cell growth measured after 72 hrs by MTT assay; format: functional, cell-based; details: MCF7, 72 h; method in brief: as §1
NCI-H1975 [22] = experiment: Induction of apoptosis in human NCI-H1975 cells assessed as increase in P53 expression at 1 to 4 uM measured after 48 hrs by western blot analysis; format: functional, cell-based; details: dose 1-4 µM; method in brief: as §3
GES1 = experiment: Cytotoxicity against human GES1 cells assessed as reduction in cell viability measured after 72 hrs by MTT assay; format: cell-based; details: GES1, 72 h; method in brief: as §1
NCI-H1975 [23] = experiment: Inhibition of colony formation in human NCI-H1975 cells at 4 uM measured after 9 days by crystal violet staining based microscopic analysis relative to control; format: functional; details: NCI-H1975, 216 h, time 9 day
Method in brief: (§4)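 Log-phase cells were seeded at 1000 per well, incubated about 24 h, then exposed to 0, 1, 2 or 4 μM for 9 days. Cells were PBS-washed, fixed with ice-cold methanol for 30 min, and stained with crystal violet for 30 min. Plates were photographed and colonies examined by microscopy.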

NCI-H1975 [24] = experiment: Induction of apoptosis in human NCI-H1975 cells assessed as increase in total apoptotic cells at 1 uM measured after 48 hrs by Annexin V-FITC/PI staining double staining based flow cytometry analysis (Rvb= 3.86%); format: functional
NCI-H1975 [25] = experiment: Inhibition of colony formation in human NCI-H1975 cells measured after 9 days by crystal violet staining based microscopic analysis; format: functional, cell-based; details: time 9.0 day; method in brief: as §4
NCI-H1975 [26] = experiment: Induction of apoptosis in human NCI-H1975 cells assessed as appearance of dense particles at 2 to 4 uM measured after 48 hrs by DAPI staining based fluorescence microscopic analysis; format: functional, cell-based; details: dose 2-4 µM; method in brief: as §2
PC-3 = experiment: Antiproliferative activity against human PC-3 cells assessed as inhibition of cell growth measured after 72 hrs by MTT assay; format: functional, cell-based; details: PC-3, 72 h; method in brief: as §1

IC50 (NCI-H1975 [2]): 2.27 µM
IC50 (MGC-803): 10.8 µM
IC50 (MCF7): 8.81 µM
IC50 (PC-3): 7.88 µM
Structure (SMILES): FC(F)(F)c1ccc(CSc2nc(Sc3nncs3)cc(C(F)(F)F)n2)cc1
Activity (NCI-H1975 [1]): 17.31%
Activity (NCI-H1975 [3]): 7.7%
Activity (NCI-H1975 [4]): Active
Activity (NCI-H1975 [5]): 13.63%
Activity (NCI-H1975 [6]): 11.13%
Activity (NCI-H1975 [7]): Active
Activity (NCI-H1975 [8]): 31.16%
Activity (NCI-H1975 [9]): 34.53%
Activity (NCI-H1975 [10]): 16.68%
Activity (NCI-H1975 [11]): 30.39%
selectivity ratio [12]: 16.5
Activity (NCI-H1975 [13]): 25.06%
Activity (NCI-H1975 [14]): 47.56%
Activity (NCI-H1975 [15]): 21.28%
Activity (NCI-H1975 [16]): 29.08%
Activity (NCI-H1975 [17]): 51.84%
Activity (NCI-H1975 [18]): Active
Activity (NCI-H1975 [19]): Active
Activity (NCI-H1975 [20]): 44.55%
Activity (NCI-H1975 [21]): Active
Activity (NCI-H1975 [22]): Active
IC50 (GES1): 37.4 µM
inhibition at 4 µM (NCI-H1975 [23]): 90%
Activity (NCI-H1975 [24]): 5.04%
inhibition (NCI-H1975 [25]): Dose-Dependent Effect
Activity (NCI-H1975 [26]): Active

IC50 (NCI-H1975 [2]): 4.77 µM
IC50 (MGC-803): 9.8 µM
IC50 (MCF7): 7.08 µM
IC50 (PC-3): 5.65 µM
Structure (SMILES): C=CC(=O)Nc1cccc(Nc2cc(C(F)(F)F)nc(SCc3ccc(C(F)(F)F)cc3)n2)c1
selectivity ratio [12]: 6.6
IC50 (GES1): 31.5 µM
